pIC50: −log10 of the molar value.

Test system in one data set: not listed separately
In words: Inhibition of starfish CDK1/cyclin B using histone H1 as substrate after 10 mins in presence of [gamma32P}ATP. On the set-up: species or system Asteroidea.
Settings: not given; call rule not given here
What is called pIC50 is the negative decadic logarithm of the IC50, by convention in mol/L. Take `O=C1Cc2c([nH]c3ccc(Br)cc23)-c2ccccc2N1` [KENPAULLONE]: the pIC50 is 6.40.

A further data set concerns LoVo. In words: Antiproliferative activity against human LoVo cells after 96 hrs by MTT assay. The format is functional.
Settings: not given
By GI50 is commonly meant the concentration that inhibits growth by half. Low readings indicate greater sensitivity of the cells, high ones lower sensitivity of the cells. For `O=C1NCC/C(=N\O)c2c1[nH]c1ccc(Br)cc21`, it took 27.2 µM to inhibit growth by half (GI50).

On to `Cn1c2c(c3ccccc31)C(=O)CCNC2=O`, for which it took 36.8 µM to inhibit growth by half (GI50).

With `Cn1c2c(c3ccccc31)/C(=N/O)CCNC2=O`, the GI50 came out at 51.3 µM.

Consider `O=C1NCC/C(=N\O)c2c1[nH]c1ccccc21`, for which the GI50 was 40.5 µM.

On to `O=C1NCC/C(=N\OCc2ccccc2)c2c1[nH]c1ccccc21`, for which the GI50 was 24.3 µM.

`O=C1CCNC(=O)c2[nH]ccc21` [ALDISIN] had a 50% growth inhibitory concentration (GI50) above 100 µM.

In the case of `Cn1c2c(c3ccccc31)/C(=N/OCC1CCCCC1)CCNC2=O`, growth was halved (GI50) at 20.5 µM.

As to `O=C1NCCC(=O)c2c1[nH]c1ccccc21`, the concentration for 50% growth inhibition (GI50) turned out to be 36.9 µM.

The next data set concerns the target Cyclin-dependent kinase 2/cyclin A (Homo sapiens) (UniProt P24941+P20248+P78396). In words: Inhibition of recombinant CDK2/cyclin A expressed in Sf21 cells using histone H1 as substrate at 10 uM after 10 mins by scintillation counting in presence of [32P]ATP.
Settings: not given
The essentials:
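CDK2/cyclin A was combined on ice with histone H1 substrate in kit buffer, then inhibitor was added. Prediluted ³²P-ATP with MgCl2 and cold ATP was added, and tubes were shaken for 10 min at 30 °C. Aliquots were spotted on phosphocellulose paper, washed three times in 0.75% phosphoric acid, rinsed in acetone and counted by scintillation. Percent inhibition versus an untreated control is the mean of duplicate experiments.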
By inhibition is commonly meant the change of the read-out against control, counted positive when it falls. As for `O=C1NCC/C(=N\OCc2ccccc2)c2c1[nH]c(Br)c2Br`, the inhibition was determined as 0%.

For the compound `O=C1NCC/C(=N\O)c2c1[nH]c1ccc(Br)cc21`, the inhibition was 45%.

Take `Cn1c(Br)c(Br)c2c1C(=O)NCC/C2=N\OCc1ccccc1`: the inhibition was 22%.

For `Cn1c(Br)c(Br)c2c1C(=O)NCC/C2=N\OCC1CCCCC1`, the inhibition is 13%.

Take `O=C1NCC/C(=N\OCc2ccccc2)c2c1[nH]c1ccccc21`: the inhibition worked out at 32%.

Regarding `Cn1c2c(c3ccccc31)/C(=N/OCC1CCCCC1)CCNC2=O`, the inhibition was 12%.

Another data set deals with Cyclin-dependent kinase 2/cyclin A (Homo sapiens, UniProt P24941). In words: Inhibition of CDK2/cyclin A.
Settings: not given
The format is protein-complex assay.
For the compound `NC1=NC(=O)/C(=C2\CCNC(=O)c3[nH]c(Br)cc32)N1` [HYMENIALDISINE], the pIC50 was 7.15.

Test system in a further data set: not listed separately
In words: Drug degradation in DMEM cell culture medium assessed as (E)-5-(Hydroxyimino)-10-methyl-2,3,4,5-tetrahydroazepino[3,4-b]indol-1(10H)-one at 10 to 100 nmol after 7 days by NMR analysis. It counts as physicochemical. The following applies: 168 h. A digest of the protocol:
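Two solutions of the compound in cell culture medium (10 and 100) were held at 37 °C for seven days. They were then extracted with ethyl acetate, and breakdown was assessed by NMR.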
As to `Cn1c2c(c3ccccc31)/C(=N/OCC1CCCCC1)CCNC2=O`, the Drug degradation result is “Not Active”.

Regarding `Cn1c2c(c3ccccc31)/C(=N/OCc1ccccc1)CCNC2=O`, the Drug degradation is reported as 50%.

The next data set has as its system Jurkat. As to the kind of experiment: Inhibition of PMA- and PHA-stimulated IL2 production in human Jurkat T cells incubated for 30 mins prior to PMA- and PHA-stimulation by competitive enzyme immunoassay. The format is functional, cell-based.
Settings: not given
Compound `Nc1nc(C2=C3C(=Nc4ccccc43)C(=O)NCC2)c(O)[nH]1` gave a negative logarithm of the IC50 (pIC50) of 5.46.

For a further data set, the system named is A549. In words: Antiproliferative activity against human A549 cells after 96 hrs by MTT assay. It counts as functional. Particulars: A549, 96 h.
With `O=C1NCC/C(=N\O)c2c1[nH]c1ccc(Br)cc21`, growth was halved (GI50) at 63.3 µM.

Take `Cn1c2c(c3ccccc31)C(=O)CCNC2=O`: the GI50 was above 100 µM.

For `Cn1c2c(c3ccccc31)/C(=N/O)CCNC2=O`, the GI50 is above 100 µM.

Consider `O=C1NCC/C(=N\O)c2c1[nH]c1ccccc21`, for which the GI50 was above 100 µM.

In turn, `O=C1NCC/C(=N\OCc2ccccc2)c2c1[nH]c1ccccc21` had a GI50 of 34.9 µM.

`O=C1CCNC(=O)c2[nH]ccc21` [ALDISIN] showed a GI50 above 100 µM.

With `Cn1c2c(c3ccccc31)/C(=N/OCC1CCCCC1)CCNC2=O`, the 50% growth inhibitory concentration (GI50) was 32.1 µM.

`O=C1NCCC(=O)c2c1[nH]c1ccccc21` returned a concentration for 50% growth inhibition (GI50) of 97.7 µM.

A further data set relates to PC-3. In words: Antiproliferative activity against human PC3 cells after 96 hrs by MTT assay. The format is functional. The following applies: PC-3, 96 h.
Consider `O=C1NCC/C(=N\O)c2c1[nH]c1ccc(Br)cc21`, for which the 50% growth inhibitory concentration (GI50) is 46.2 µM.

On to `Cn1c2c(c3ccccc31)C(=O)CCNC2=O`, for which the GI50 is above 100 µM.

Regarding `Cn1c2c(c3ccccc31)/C(=N/O)CCNC2=O`, the 50% growth inhibitory concentration (GI50) was above 100 µM.

Regarding `O=C1NCC/C(=N\O)c2c1[nH]c1ccccc21`, the GI50 was above 100 µM.

`O=C1NCC/C(=N\OCc2ccccc2)c2c1[nH]c1ccccc21` registered a GI50 of 23.4 µM.

As to `O=C1CCNC(=O)c2[nH]ccc21` [ALDISIN], the GI50 was above 100 µM.

`Cn1c2c(c3ccccc31)/C(=N/OCC1CCCCC1)CCNC2=O` returned a GI50 of 29.1 µM.

`O=C1NCCC(=O)c2c1[nH]c1ccccc21` displayed a 50% growth inhibitory concentration (GI50) above 100 µM.

For another data set, the target named is Cyclin-dependent kinase 2/cyclin E1 (Homo sapiens, UniProt P24941). In words: Inhibition of CDK2/cyclin E. It counts as protein-complex assay.
Settings: not given
As to `NC1=NC(=O)/C(=C2\CCNC(=O)c3[nH]c(Br)cc32)N1` [HYMENIALDISINE], the pIC50 was 7.40.

The subject of the next data set is MCF7. In words: Antiproliferative activity against human MCF7 cells after 96 hrs by MTT assay. It counts as functional. The following applies: MCF7, 96 h. (Tetrazolium assays rely on reduction of a dye to a coloured formazan, in cell work by metabolically active cells.)
`O=C1NCC/C(=N\O)c2c1[nH]c1ccc(Br)cc21` showed a GI50 of 54.6 µM.

The compound `Cn1c2c(c3ccccc31)C(=O)CCNC2=O` gave a GI50 above 100 µM.

On to `Cn1c2c(c3ccccc31)/C(=N/O)CCNC2=O`, for which the 50% growth inhibitory concentration (GI50) was above 100 µM.

The compound `O=C1NCC/C(=N\O)c2c1[nH]c1ccccc21` yielded a GI50 above 100 µM.

`O=C1NCC/C(=N\OCc2ccccc2)c2c1[nH]c1ccccc21` had a 50% growth inhibitory concentration (GI50) of 28.1 µM.

As for `O=C1CCNC(=O)c2[nH]ccc21` [ALDISIN], the GI50 was above 100 µM.

`Cn1c2c(c3ccccc31)/C(=N/OCC1CCCCC1)CCNC2=O` returned a GI50 of 23.3 µM.

Consider `O=C1NCCC(=O)c2c1[nH]c1ccccc21`, for which the GI50 was above 100 µM.

The next data set concerns CCRF-CEM. As to the kind of experiment: Growth inhibition of human CCRF-CEM cells up to 48 hrs by trypan blue exclusion assay.
Settings: not given
The format is functional.
`Nc1nc(C2=C3C(=Nc4ccccc43)C(=O)NCC2)c(O)[nH]1` came in with a 50% growth inhibitory concentration (GI50) of 1.7 µM.

The values above are taken from ChEMBL document CHEMBL2086357 (Eur J Med Chem, 2012).
